Test results taken from ChEMBL document CHEMBL3120102, “Structure-based design, synthesis and biological evaluation of novel anthra[1,2-d]imidazole-6,11-dione homologues as potential antitumor agents” (2013).

How the values were obtained:
[1] = tested on: BT-549; test: Cytotoxicity against human BT549 cells assessed as cell growth at 10 uM after 48 hrs by SRB assay; assay type: functional; details: BT-549, 48 h, read-out: Activity
Summary of the method: (§1)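 NCI 60-cell-line screen, first stage: compound at a single dose of […] (unit as printed) for 48 h. Cellular protein was measured by sulforhodamine B colorimetry. Growth was determined using a time-zero cell control and plates not exposed to drug.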

[2] = tested on: TK-10; test: Cytotoxicity against human TK10 cells assessed as cell growth at 10 uM after 48 hrs by SRB assay; assay type: functional; details: TK-10, 48 h, read-out: Activity
Summary of the method: (§2)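 First stage of the NCI 60 human tumour cell line screen, with each compound tested at a single dose of 10. Cellular protein measured by sulforhodamine B colorimetry after 48 h drug exposure. Growth is calculated against a time-zero cell control and against plates not exposed to drug.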

[3] = tested on: RXF 393; test: Cytotoxicity against human RXF393 cells assessed as cell growth at 10 uM after 48 hrs by SRB assay; assay type: functional; details: RXF 393, 48 h, read-out: Activity
Summary of the method: (§3)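 First stage of the NCI 60 human tumour cell line screen: a single dose is tested against every line. Cell growth is read as cellular protein by sulforhodamine B colorimetry after 48 h of drug exposure, with reference to a time-zero control and to untreated plates.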

[4] = tested on: ACHN; test: Cytotoxicity against human ACHN cells assessed as cell growth at 10 uM after 48 hrs by SRB assay; assay type: functional; details: read-out: Activity
[5] = tested on: SK-OV-3; test: Cytotoxicity against human SKOV3 cells assessed as cell growth at 10 uM after 48 hrs by SRB assay; assay type: functional; details: SK-OV-3, 48 h, read-out: Activity; summary of the method: as §3
[6] = Cytotoxicity against human NCI-ADR-RES cells assessed as cell growth at 10 uM after 48 hrs by SRB assay; assay type: functional; details: read-out: Activity; summary of the method: as §3
[7] = Cytotoxicity against human OVCAR4 cells assessed as cell growth at 10 uM after 48 hrs by SRB assay; assay type: functional; details: OVCAR-4, 48 h, read-out: Activity; summary of the method: as §3
[8] = Cytotoxicity against human OVCAR5 cells assessed as cell growth at 10 uM after 48 hrs by SRB assay; assay type: functional; details: OVCAR-5, 48 h, read-out: Activity; summary of the method: as §3
[9] = tested on: IGROV-1; test: Cytotoxicity against human IGROV1 cells assessed as cell growth at 10 uM after 48 hrs by SRB assay; assay type: functional; details: IGROV-1, 48 h, read-out: Activity
[10] = tested on: UACC-62; test: Cytotoxicity against human UACC62 cells assessed as cell growth at 10 uM after 48 hrs by SRB assay; assay type: functional; details: UACC-62, 48 h, read-out: Activity; summary of the method: as §2
[11] = Cytotoxicity against human UACC257 cells assessed as cell growth at 10 uM after 48 hrs by SRB assay; assay type: functional; details: UACC-257, 48 h, read-out: Activity; summary of the method: as §2
[12] = tested on: SK-MEL-5; test: Cytotoxicity against human SK-MEL-5 cells assessed as cell growth at 10 uM after 48 hrs by SRB assay; assay type: functional; details: SK-MEL-5, 48 h, read-out: Activity; summary of the method: as §3
[13] = tested on: SK-MEL-2; test: Cytotoxicity against human SK-MEL-2 cells assessed as cell growth at 10 uM after 48 hrs by SRB assay; assay type: functional; details: SK-MEL-2, 48 h, read-out: Activity; summary of the method: as §3
[14] = tested on: M14; test: Cytotoxicity against human M14 cells assessed as cell growth at 10 uM after 48 hrs by SRB assay; assay type: functional; details: M14, 48 h, read-out: Activity; summary of the method: as §1
[15] = tested on: SNB-75; test: Cytotoxicity against human SNB75 cells assessed as cell growth at 10 uM after 48 hrs by SRB assay; assay type: functional; details: SNB-75, 48 h, read-out: Activity; summary of the method: as §2
[16] = tested on: SF-295; test: Cytotoxicity against human SF295 cells assessed as cell growth at 10 uM after 48 hrs by SRB assay; assay type: functional; details: SF-295, 48 h, read-out: Activity; summary of the method: as §3
[17] = tested on: SW-620; test: Cytotoxicity against human SW620 cells assessed as cell growth at 10 uM after 48 hrs by SRB assay; assay type: functional; details: SW-620, 48 h, read-out: Activity; summary of the method: as §2
[18] = tested on: HCT-15; test: Cytotoxicity against human HCT15 cells assessed as cell growth at 10 uM after 48 hrs by SRB assay; assay type: functional; details: HCT-15, 48 h, read-out: Activity
[19] = tested on: COLO 205; test: Cytotoxicity against human COLO205 cells assessed as cell growth at 10 uM after 48 hrs by SRB assay; assay type: functional; details: COLO 205, 48 h, read-out: Activity
[20] = tested on: NCI-H522; test: Cytotoxicity against human NCI-H522 cells assessed as cell growth at 10 uM after 48 hrs by SRB assay; assay type: functional; details: NCI-H522, 48 h, read-out: Activity; summary of the method: as §3
[21] = tested on: NCI-H460; test: Cytotoxicity against human NCI-H460 cells assessed as cell growth at 10 uM after 48 hrs by SRB assay; assay type: functional; details: NCI-H460, 48 h, read-out: Activity; summary of the method: as §3
[22] = tested on: NCI-H322M; test: Cytotoxicity against human NCI-H322M cells assessed as cell growth at 10 uM after 48 hrs by SRB assay; assay type: functional; details: read-out: Activity; summary of the method: as §3
[23] = tested on: HOP-92; test: Cytotoxicity against human HOP92 cells assessed as cell growth at 10 uM after 48 hrs by SRB assay; assay type: functional; details: HOP-92, 48 h, read-out: Activity; summary of the method: as §1
[24] = tested on: MOLT-4; test: Cytotoxicity against human MOLT4 cells assessed as cell growth at 10 uM after 48 hrs by SRB assay; assay type: functional; details: MOLT-4, 48 h, read-out: Activity; summary of the method: as §3
[25] = target: Telomerase reverse transcriptase (Homo sapiens) (UniProt O14746); test: Inhibition of human tert transcriptional activity assessed as SEAP activity at 100 uM after 24 hrs by SEAP reporter assay; design: scale not given: the % may be the effect or the level left
Sequence of Telomerase reverse transcriptase (Homo sapiens) (O14746 whole entry): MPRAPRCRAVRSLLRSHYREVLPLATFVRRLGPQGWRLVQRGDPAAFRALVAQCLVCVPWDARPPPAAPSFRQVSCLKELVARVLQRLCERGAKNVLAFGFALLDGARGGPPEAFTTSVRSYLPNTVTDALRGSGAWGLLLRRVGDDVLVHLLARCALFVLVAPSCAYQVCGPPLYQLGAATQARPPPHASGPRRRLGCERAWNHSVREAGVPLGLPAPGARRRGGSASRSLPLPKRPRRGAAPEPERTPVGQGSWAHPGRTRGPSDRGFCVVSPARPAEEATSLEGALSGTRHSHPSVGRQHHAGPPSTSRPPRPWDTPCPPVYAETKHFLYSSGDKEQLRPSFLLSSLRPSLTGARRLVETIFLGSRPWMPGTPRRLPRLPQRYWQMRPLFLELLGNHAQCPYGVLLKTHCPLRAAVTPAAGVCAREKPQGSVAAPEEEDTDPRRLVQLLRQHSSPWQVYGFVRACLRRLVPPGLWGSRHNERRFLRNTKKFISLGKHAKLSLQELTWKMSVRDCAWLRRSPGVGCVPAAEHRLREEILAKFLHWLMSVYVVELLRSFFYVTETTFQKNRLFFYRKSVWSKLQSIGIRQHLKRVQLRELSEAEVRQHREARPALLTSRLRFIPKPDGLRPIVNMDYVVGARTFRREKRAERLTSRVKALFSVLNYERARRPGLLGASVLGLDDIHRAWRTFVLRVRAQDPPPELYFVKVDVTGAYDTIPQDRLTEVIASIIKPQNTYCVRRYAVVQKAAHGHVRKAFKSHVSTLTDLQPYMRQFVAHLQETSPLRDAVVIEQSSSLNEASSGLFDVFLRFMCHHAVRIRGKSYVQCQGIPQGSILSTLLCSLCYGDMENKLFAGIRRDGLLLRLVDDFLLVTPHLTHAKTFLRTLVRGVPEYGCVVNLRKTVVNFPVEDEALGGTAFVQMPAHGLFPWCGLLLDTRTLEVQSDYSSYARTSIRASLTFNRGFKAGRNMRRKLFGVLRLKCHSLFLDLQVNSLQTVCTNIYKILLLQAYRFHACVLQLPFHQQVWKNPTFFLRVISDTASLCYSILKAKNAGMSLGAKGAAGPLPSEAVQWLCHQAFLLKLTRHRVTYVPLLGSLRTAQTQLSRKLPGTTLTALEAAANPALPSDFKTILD
Summary of the method: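 Reporter assay for hTERT transcriptional activity using secreted alkaline phosphatase. About 2 × 10³ cells per well were grown for 24 h at 37 °C, then given fresh medium. Buffer was added to the medium: 2 M diethanolamine, 1 mM MgCl2 and 20 mM L-homoarginine. p-Nitrophenyl phosphate was added to 12 mM final. The rate of absorbance increase was read at 405 nm.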

[26] = Cytotoxicity against human H1299 cells assessed as cell viability at 100 uM after 48 hrs by MTT assay; assay type: functional; details: NCI-H1299, 48 h, read-out: Activity
Summary of the method: (§4)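 About 2×10³ H1299 cells per well were grown for 24 h at 37 °C in 5% CO2. Compound was dissolved in DMSO immediately before use, diluted in complete medium and left on cells for 48 h. MTT was then added for 4 h at 37 °C, followed by SDS/DMF lysis buffer for 16 h at 37 °C. Absorbance was read at 550 nm.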

[27] = Cytotoxicity against human H1299 cells assessed as cell viability at 10 uM after 48 hrs by MTT assay; assay type: functional; details: NCI-H1299, 48 h, read-out: Activity; summary of the method: as §4
[28] = tested on: UACC-62; test: Cytotoxicity against human UACC62 cells assessed as growth inhibition after 48 hrs by SRB assay; assay type: functional; details: for GI50 / LC50 / TGI: UACC-62, 48 h
Summary of the method: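 NCI 60-cell-line screen, two stages. Five-dose testing at […]. Cellular protein measured by sulforhodamine B colorimetry after 48 h drug exposure. A time-zero control and drug-free plates are used to derive GI50, TGI and LC50 from dose-response curves plotted as log10 concentration per cell line.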

SMILES	growth at 10 µM [1] [%]	growth at 10 µM [2] [%]	growth at 10 µM [3] [%]	growth at 10 µM [4] [%]	growth at 10 µM [5] [%]	growth at 10 µM [6] [%]	growth at 10 µM [7] [%]	growth at 10 µM [8] [%]	growth at 10 µM [9] [%]	growth at 10 µM [10] [%]	growth at 10 µM [11] [%]	growth at 10 µM [12] [%]	growth at 10 µM [13] [%]	growth at 10 µM [14] [%]	growth at 10 µM [15] [%]	growth at 10 µM [16] [%]	growth at 10 µM [17] [%]	growth at 10 µM [18] [%]	growth at 10 µM [19] [%]	growth at 10 µM [20] [%]	other results
O=C1c2ccccc2C(=O)c2c1ccc1[nH]c(=S)[nH]c21	114	112	142	96.2	103	110	91.6	129	138	84.2	105	86.7	134	101	101	118	97.6	83.8	104	96.1	growth at 10 µM [21]: 98.6%; growth at 10 µM [22]: 96.3%; growth at 10 µM [23]: 65.5%; growth at 10 µM [24]: 109%; Activity [25]: 31%; viability at 100 µM [26]: 54%; viability at 10 µM [27]: 99%
CCSc1nc2ccc3c(c2[nH]1)C(=O)c1ccccc1C3=O	55.8	74.1	99.9	37.6	24.7	85.7	55	85.4	73.4	47.6	112	63.9	81.7	67.1	73.3	101	84.5	32.3	71.8	78.6	growth inhibition (GI) [28]: Dose-dependent effect; GI50 [28]: 7.73 µM; LC50 [28]: > 100 µM; TGI [28]: > 100 µM; growth at 10 µM [21]: 38.8%; growth at 10 µM [22]: 33.4%; growth at 10 µM [23]: 75.3%; growth at 10 µM [24]: 101%; Activity [25]: 17%; viability at 100 µM [26]: 73%; viability at 10 µM [27]: 127%
O=C1c2ccccc2C(=O)c2c1ccc1nc3n(c21)CCS3	87.9	58.8	46.5	59.4	87.4	84.1	89.3	105	62.3	73.1	80.6	65.9	99.9	78.5	95.6	78.6	69.3	57.1	95.2	80.6	growth at 10 µM [21]: 59.5%; growth at 10 µM [22]: 72.1%; growth at 10 µM [23]: 88.7%; growth at 10 µM [24]: 58.4%; Activity [25]: 48%; viability at 100 µM [26]: 99%; viability at 10 µM [27]: 128%
CN(C)CCCSc1nc2ccc3c(c2[nH]1)C(=O)c1ccccc1C3=O	75.8	31.7	38.4	24.3	32.4	54.3	29.7	87.9	30.9	75.4	114	62.5	80	77.3	50.5	76	26.4	36.3	62	69.3	growth inhibition (GI) [28]: Dose-dependent effect; GI50 [28]: 10.8 µM; TGI [28]: 23 µM; growth at 10 µM [21]: 23.2%; growth at 10 µM [22]: 70.8%; growth at 10 µM [23]: 16%; growth at 10 µM [24]: -2.9%; Activity [25]: 15%; viability at 100 µM [26]: 22%; viability at 10 µM [27]: 79%
CCCSc1nc2ccc3c(c2[nH]1)C(=O)c1ccccc1C3=O	76	35.5	20.1	27.2	38.9	50.2	42.2	99.7	53.7	51.1	86.3	78.5	79.3	90	-9.55	37.2	104	67.7	103	72.4	growth inhibition (GI) [28]: Dose-dependent effect; GI50 [28]: 5.78 µM; LC50 [28]: > 100 µM; TGI [28]: > 100 µM; growth at 10 µM [21]: 68.1%; growth at 10 µM [22]: 76%; growth at 10 µM [23]: 17.2%; growth at 10 µM [24]: 68.1%; Activity [25]: 33%; viability at 100 µM [26]: 12%; viability at 10 µM [27]: 78%
O=C1c2ccccc2C(=O)c2c1ccc1nc(SCCN3CCCC3)[nH]c21	78.6	36.9	22.3	34.6	55.6	53.7	57.2	87.5	23.2	81	92.8	78.5	107	70.9	81.8	76.9	22.8	40.4	17.1	81.5	growth inhibition (GI) [28]: Dose-dependent effect; GI50 [28]: 15.8 µM; LC50 [28]: 57.4 µM; TGI [28]: 30.1 µM; growth at 10 µM [21]: 34.1%; growth at 10 µM [22]: 73.2%; growth at 10 µM [23]: 35.2%; growth at 10 µM [24]: 30.9%; Activity [25]: 36%; viability at 100 µM [26]: 21%; viability at 10 µM [27]: 89%
